The record followed here is ChEMBL document CHEMBL4145630, “Development of Highly Potent and Selective Steroidal Inhibitors and Degraders of CDK8” (ACS Med Chem Lett, 2018).

Experiment [1] has as its target T1, Serine/threonine-protein kinase Nek1 (Homo sapiens) (UniProt Q96PY6).
T1 sequence (whole entry): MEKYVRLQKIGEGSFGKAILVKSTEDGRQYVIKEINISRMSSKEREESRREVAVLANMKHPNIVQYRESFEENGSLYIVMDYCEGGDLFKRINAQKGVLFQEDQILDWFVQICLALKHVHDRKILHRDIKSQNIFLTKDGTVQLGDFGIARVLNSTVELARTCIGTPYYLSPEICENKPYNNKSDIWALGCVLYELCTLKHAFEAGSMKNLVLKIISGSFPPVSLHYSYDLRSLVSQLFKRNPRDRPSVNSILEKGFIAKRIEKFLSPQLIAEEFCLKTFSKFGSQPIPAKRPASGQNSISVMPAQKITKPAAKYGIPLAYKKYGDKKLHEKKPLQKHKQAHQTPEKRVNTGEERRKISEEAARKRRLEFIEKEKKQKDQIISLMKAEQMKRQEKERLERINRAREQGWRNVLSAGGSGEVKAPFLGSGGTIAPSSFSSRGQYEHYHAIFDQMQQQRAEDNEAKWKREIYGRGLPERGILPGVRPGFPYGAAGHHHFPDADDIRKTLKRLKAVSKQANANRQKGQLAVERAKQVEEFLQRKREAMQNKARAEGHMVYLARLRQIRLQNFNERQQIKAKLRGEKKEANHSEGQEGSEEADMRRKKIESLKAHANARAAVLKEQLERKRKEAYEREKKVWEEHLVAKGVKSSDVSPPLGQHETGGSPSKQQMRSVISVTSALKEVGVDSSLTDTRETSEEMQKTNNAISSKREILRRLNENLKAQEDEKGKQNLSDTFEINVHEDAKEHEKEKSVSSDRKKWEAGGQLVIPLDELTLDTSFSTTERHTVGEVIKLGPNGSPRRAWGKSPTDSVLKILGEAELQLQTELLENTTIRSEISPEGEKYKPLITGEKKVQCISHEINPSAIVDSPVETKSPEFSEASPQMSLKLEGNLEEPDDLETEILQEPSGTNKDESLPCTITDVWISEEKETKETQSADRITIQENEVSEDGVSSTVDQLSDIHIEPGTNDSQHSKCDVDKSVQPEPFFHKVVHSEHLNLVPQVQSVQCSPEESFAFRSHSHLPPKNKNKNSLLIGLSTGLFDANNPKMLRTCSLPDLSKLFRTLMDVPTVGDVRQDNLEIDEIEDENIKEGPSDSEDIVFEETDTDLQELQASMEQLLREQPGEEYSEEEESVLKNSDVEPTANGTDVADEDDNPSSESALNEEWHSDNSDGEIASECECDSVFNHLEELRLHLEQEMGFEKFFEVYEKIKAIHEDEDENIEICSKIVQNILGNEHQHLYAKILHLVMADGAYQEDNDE
Briefly: Inhibition of wild-type human partial length NEK1 (M1 to K278 residues) expressed in bacterial expression system at 10 uM by Kinomescan method relative to control. The gist of the method:
(§1)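 Ambit KINOMEscan binding panel run at a single 10 μM concentration; results expressed relative to control, with a 90% inhibition cutoff applied.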

Experiment [2] has as its target T2, Cyclin-dependent kinase 8 (Homo sapiens, UniProt P49336). As to the kind of experiment: Inhibition of wild-type human partial length CDK8 (M1 to T360 residues) expressed in bacterial expression system at 10 uM by Kinomescan method relative to control. The gist of the method: as §1
Experiment [3] concerns the target T3, Serine/threonine-protein kinase Nek1 (Homo sapiens, UniProt Q96PY6).
T3 sequence (Q96PY6 whole entry): T1 sequence (whole entry)
As to the kind of experiment: Inhibition of wild-type human partial length NEK1 (M1 to K278 residues) expressed in bacterial expression system by Kinomescan method.

The target of experiment [4] is 1-phosphatidylinositol 3-phosphate 5-kinase (Homo sapiens) (UniProt Q9Y2I7). Briefly: Inhibition of wild-type human partial length PIKFYVE (F1512 to C2098 residues) expressed in mammalian expression system at 10 uM by Kinomescan method relative to control. The gist of the method: as §1
Experiment [5] has as its target T4, Cyclin-dependent kinase 19 (Homo sapiens, UniProt Q9BWU1). Briefly: Inhibition of human CDK19 (M1 to N360 residues) expressed in bacterial expression system by KINOMEscan assay.
Experiment [6] has as its target T4, Cyclin-dependent kinase 19. Briefly: Inhibition of human CDK19 (M1 to N360 residues) expressed in bacterial expression system at 10 uM by KINOMEscan assay relative to control.
The target of experiment [7] is T2, Cyclin-dependent kinase 8. As to the kind of experiment: Inhibition of CDK8 in human HepG2 cells assessed as reduction in IFNgamma-induced STAT1 phosphorylation at S727 measured after 18 hrs by Western blot analysis. It is filed as cell-based.
Experiment [8] concerns the target T2, Cyclin-dependent kinase 8. As to the kind of experiment: Inhibition of CDK8 (unknown origin).

Molecules are shown by their SMILES. Where only a bound is given, the exact number is not on record here.

T2 sequence (P49336 whole entry, the tested form may be a part): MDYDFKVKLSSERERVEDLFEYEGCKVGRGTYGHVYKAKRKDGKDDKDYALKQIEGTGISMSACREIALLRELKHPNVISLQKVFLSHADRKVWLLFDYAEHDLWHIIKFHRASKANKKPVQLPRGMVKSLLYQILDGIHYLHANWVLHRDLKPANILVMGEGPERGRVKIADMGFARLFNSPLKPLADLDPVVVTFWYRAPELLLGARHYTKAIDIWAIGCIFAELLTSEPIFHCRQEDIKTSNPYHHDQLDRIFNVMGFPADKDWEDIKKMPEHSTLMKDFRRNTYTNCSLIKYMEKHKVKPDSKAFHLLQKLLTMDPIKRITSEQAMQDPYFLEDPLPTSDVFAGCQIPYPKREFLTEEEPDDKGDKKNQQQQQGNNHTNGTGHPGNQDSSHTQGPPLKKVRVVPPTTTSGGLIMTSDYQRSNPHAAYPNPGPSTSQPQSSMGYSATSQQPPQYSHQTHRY
T4 sequence (Q9BWU1 whole entry, the tested form may be a part): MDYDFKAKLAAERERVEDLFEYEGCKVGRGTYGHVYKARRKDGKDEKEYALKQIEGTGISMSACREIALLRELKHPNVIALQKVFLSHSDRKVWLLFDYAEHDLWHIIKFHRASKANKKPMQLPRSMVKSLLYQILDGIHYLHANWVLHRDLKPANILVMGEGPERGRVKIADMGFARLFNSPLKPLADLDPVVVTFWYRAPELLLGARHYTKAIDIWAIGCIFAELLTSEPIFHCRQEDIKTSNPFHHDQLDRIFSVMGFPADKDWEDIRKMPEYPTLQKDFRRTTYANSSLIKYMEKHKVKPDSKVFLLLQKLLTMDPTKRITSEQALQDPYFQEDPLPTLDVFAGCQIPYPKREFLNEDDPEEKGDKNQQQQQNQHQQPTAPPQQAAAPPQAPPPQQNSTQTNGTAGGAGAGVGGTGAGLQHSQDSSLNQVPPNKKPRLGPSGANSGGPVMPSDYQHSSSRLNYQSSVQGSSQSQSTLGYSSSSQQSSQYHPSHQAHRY
Sequence of 1-phosphatidylinositol 3-phosphate 5-kinase (Homo sapiens) (Q9Y2I7 whole entry, the tested form may be a part): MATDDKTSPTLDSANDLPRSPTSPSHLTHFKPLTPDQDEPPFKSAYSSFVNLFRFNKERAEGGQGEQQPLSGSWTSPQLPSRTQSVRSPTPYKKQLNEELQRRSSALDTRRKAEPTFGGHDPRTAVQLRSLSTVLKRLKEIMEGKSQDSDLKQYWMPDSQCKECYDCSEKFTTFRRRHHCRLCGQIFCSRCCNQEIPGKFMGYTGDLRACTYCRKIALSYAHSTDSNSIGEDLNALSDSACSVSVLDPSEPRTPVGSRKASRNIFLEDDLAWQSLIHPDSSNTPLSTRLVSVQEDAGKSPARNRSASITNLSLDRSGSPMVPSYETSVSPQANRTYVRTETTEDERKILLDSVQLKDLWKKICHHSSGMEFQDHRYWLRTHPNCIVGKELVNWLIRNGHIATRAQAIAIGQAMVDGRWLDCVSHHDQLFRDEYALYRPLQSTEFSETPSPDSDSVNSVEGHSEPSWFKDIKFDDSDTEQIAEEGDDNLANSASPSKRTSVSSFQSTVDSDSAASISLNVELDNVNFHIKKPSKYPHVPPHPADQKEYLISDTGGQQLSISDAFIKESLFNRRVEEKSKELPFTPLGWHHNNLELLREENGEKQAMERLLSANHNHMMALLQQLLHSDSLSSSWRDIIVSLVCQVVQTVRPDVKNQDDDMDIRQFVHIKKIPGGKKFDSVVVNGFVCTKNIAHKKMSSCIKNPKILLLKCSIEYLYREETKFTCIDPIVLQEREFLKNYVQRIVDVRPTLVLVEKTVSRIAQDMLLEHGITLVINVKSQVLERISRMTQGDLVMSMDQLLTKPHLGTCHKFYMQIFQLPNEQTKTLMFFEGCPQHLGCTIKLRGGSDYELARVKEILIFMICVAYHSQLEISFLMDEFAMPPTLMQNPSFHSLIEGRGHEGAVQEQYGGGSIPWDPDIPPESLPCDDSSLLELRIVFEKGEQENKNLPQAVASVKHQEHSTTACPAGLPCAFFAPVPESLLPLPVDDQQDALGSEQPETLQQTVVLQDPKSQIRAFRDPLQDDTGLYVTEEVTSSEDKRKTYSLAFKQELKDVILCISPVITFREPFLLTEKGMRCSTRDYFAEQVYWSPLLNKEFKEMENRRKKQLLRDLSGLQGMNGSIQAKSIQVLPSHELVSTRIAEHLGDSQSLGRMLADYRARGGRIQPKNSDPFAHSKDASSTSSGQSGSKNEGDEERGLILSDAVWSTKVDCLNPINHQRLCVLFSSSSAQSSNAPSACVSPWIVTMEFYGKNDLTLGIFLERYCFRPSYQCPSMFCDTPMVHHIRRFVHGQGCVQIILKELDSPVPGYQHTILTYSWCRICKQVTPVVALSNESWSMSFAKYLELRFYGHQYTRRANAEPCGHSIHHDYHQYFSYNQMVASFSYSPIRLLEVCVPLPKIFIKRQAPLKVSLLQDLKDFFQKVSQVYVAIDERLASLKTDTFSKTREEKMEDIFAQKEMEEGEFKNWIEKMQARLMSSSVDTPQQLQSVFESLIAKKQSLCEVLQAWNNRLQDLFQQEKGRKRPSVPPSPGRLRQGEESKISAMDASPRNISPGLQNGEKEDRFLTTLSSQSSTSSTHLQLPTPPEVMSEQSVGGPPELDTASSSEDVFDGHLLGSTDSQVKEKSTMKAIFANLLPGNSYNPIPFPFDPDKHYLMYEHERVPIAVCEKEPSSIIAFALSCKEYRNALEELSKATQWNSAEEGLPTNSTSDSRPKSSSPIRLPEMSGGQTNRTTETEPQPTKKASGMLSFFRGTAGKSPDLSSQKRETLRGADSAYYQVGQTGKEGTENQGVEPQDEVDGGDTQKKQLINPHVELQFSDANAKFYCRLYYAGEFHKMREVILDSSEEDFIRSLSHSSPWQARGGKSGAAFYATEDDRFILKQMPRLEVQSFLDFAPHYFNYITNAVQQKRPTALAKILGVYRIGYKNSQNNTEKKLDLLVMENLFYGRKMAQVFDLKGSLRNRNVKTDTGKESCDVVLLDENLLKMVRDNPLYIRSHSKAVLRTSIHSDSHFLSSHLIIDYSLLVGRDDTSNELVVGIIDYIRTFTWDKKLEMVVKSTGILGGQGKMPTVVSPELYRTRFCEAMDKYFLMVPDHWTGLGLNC

Consider `CN(C)[C@H]1CC[C@@]2(C)C(=CC[C@H]3[C@@H]4CC[C@H](c5ccc6ccncc6c5)[C@@]4(C)CC[C@@H]32)C1`, for which the inhibition in experiment [1] was > 90%; in experiment [2] it was > 90%; in experiment [4] it was > 90%; in experiment [6], > 90%; in experiment [7], “Dose-dependent effect”. Further, the IC50 in experiment [3] was > 10000 nM; in experiment [5] it was 8 nM; in experiment [8], 16 nM.

In general, inhibition refers to the relative decrease from the control value, in per cent. The term IC50 denotes the concentration that gives 50% inhibition. Read a low IC50 as greater potency in that assay.
